# Screening results: PubChem BioAssay, The Scripps Research Institute Molecular Screening Center
# Only some compounds are listed: those with a hit (about 1.1% of all), similar ones and a draw of the others.
# LYPLA1 counter – LYPLA1 inhibitors, primary screen, counter-screen for PME1 inhibitor project, biochemical, fluorescence polarization, FP-Rh probe ABPP | Acyl-protein thioesterase 1 (Homo sapiens), O75608 | recombinant LYPLA1 | inhibition, % at 5.9 µM | hit rate 0.16% among 320,000;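 active means inhibition above the mean of all tested compounds plus 3 SD, set per campaign, cut at about 14% in these data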;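 further: inhibitors block serine hydrolase probe labeling of LYPLA1 so polarization falls; 0% = enzyme with DMSO and 100% = wells lacking LYPLA1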
# proCasp3 act – activators of human procaspase-3 D3A mutant, primary screen, biochemical, absorbance, PC-3 D3A mutant, single concentration; Caspase-3 (Homo sapiens), P42574; recombinant procaspase-3 D3A, Ac-DEVD-pNA absorbance 405 nm; activation, % at 8.5 µM; hit rate 0.11% among 330,000; AID 463141, 2010;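 active means activation above the mean of all tested compounds plus 3 SD, cut at about 21% in these data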;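 further: 0% = DMSO alone and 100% = DMSO wells spiked with extra 5 µM PC-3 D3A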
#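 Assay system: Procaspase-3 D3A mutant, all three cleavage aspartates alanine. Buffer or medium: Zinc-free HEPES saline buffer with Triton X-100. Times: 1 h compound preincubation, 2 h substrate hydrolysis at 25 °C. Measured by: 405 nm absorbance of p-nitroaniline, reads at 0 and 120 min. Read-out basis: percent activation relative to control range. Replicates: singlicate.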
# procasp7 counter – procaspase-7 activators, primary screen, counter-screen for procaspase-3 activator project, biochemical, absorbance, HTS, human | Caspase-7 (Homo sapiens), P55210 | recombinant procaspase-7, Ac-DEVD-pNA absorbance 405 nm; D23A/D198A/D206A triple mutant, cannot self-cleave; scale: DMSO 0, 5 µM enzyme 100 | activation, % at 8.5 µM | hit rate 0.093% among 330,000;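 active means percent activation above the screen-wide mean plus 3 SD, cut at about 25% in these data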
# Target sequence (P55210 whole entry D23A/D198A/D206A): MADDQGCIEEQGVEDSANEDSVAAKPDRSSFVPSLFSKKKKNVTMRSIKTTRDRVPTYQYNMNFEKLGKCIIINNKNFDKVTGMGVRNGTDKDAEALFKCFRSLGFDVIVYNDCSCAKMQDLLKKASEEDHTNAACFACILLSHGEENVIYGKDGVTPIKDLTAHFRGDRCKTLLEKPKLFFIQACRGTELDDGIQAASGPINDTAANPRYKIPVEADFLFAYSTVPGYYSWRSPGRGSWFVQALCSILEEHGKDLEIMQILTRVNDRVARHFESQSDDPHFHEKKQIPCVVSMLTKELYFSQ
#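 Assay system: Uncleavable procaspase-7 mutant enzyme / Input: 2 µM procaspase-7 mutant as dispensed / Dosing: single nominal 8.5 µM compound dose, 0.8% DMSO final / Timing: 1 h enzyme–compound preincubation and 2 h substrate reaction, both 25 °C / Detection: p-Nitroaniline absorbance at 405 nm, read at 0 and 120 min / Replication: singlicate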
# PREPL inhibitor – PREPL enzyme inhibitors, primary screen, biochemical, fluorescence polarization | AID 2751, 2010 | hit rate 0.68% among 320,000 | Prolyl endopeptidase-like (Homo sapiens), Q4J6C6 | inhibition, % at 5.96 µM | recombinant PREPL, fluorescence polarization activity-based probe; in the data active means inhibition above about 43%;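 further: 0% = enzyme with DMSO and 100% = wells lacking enzyme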
# LYPLA2 inh – LYPLA2 inhibitors, primary screen, counter-screen for PME1 inhibitor project, biochemical, fluorescence polarization, FP-Rh probe ABPP. AID 2177, 2009. hit rate 0.38% among 320,000. recombinant LYPLA2. inhibition, % at 5.9 µM;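 active means inhibition above the screen-wide mean plus 3 SD, limit set per campaign, cut at about 26% in these data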;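 further: 0% = LYPLA2 with DMSO and 100% = wells lacking LYPLA2 enzyme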
# Target sequence (O95372 whole entry, looked up): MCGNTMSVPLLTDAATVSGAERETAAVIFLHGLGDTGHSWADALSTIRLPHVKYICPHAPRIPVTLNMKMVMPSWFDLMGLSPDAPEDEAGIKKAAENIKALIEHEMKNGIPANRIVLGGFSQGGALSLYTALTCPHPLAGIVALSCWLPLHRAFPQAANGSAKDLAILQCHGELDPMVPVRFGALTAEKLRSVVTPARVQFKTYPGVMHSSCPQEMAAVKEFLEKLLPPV
# procasp7 triplic – procaspase-7 activators, counter-screen for procaspase-3 activator project, biochemical, absorbance, triplicate, human; recombinant procaspase-7, Ac-DEVD-pNA absorbance; asp23/198/206-to-Ala mutant, cannot self-cleave; activation, % at 8.5 µM; shares compounds with proCasp3 act; AID 488941, 2010; 210 tested, under 10 active;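 active means mean activation above a set limit taken from an earlier procaspase-7 screen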;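 further: 0% = DMSO wells and 100% = DMSO plus 5 µM procaspase-7 enzyme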
# proCasp3 confirm – activators of human procaspase-3 D3A mutant, confirmation, biochemical, absorbance, PC-3 D3A mutant, triplicate | activation, % at 8.5 µM | recombinant PC-3 D3A, Ac-DEVD-pNA absorbance 405 nm; 100% is higher-enzyme control | hit rate 10% among 210 | shares compounds with proCasp3 act;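 active means mean activation above a set limit carried over from the earlier primary screen, cut at about 22% in these data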
# Starred values were filed as active, the others as inactive; . = no result given.
SMILES,LYPLA1 counter,proCasp3 act,procasp7 counter,PREPL inhibitor,LYPLA2 inh,procasp7 triplic,proCasp3 confirm
O=C(NCCc1c[nH]c2ccccc12)C(=O)NCC(c1ccco1)N1CCN(c2ccc(F)cc2)CC1 (stereo not drawn),-3,7,-8,16,-3,.,.
O=C(NN1C(=O)C2C3C=CC(C3)C2C1=O)c1cccc(Cl)c1 (stereo not drawn),1,24*,-8,10,0,4,3
O=C(CNC(=O)N1CC(=O)Nc2ccccc21)NCc1cccc(Cl)c1,0,1,5,-19,3,.,.
CC(OC(=O)c1cc(=O)[nH]c2ccccc12)C(=O)c1ccccc1 (stereo not drawn),4,22*,13,-6,24,2,7
Cc1cnc(C(=O)OCc2ccc(Br)cc2F)cn1,4,-1,-3,6,4,.,.
O=C(NC12CC3CC(CC(C3)C1)C2)N(Cc1ccccc1)Cc1ccncc1,-1,59*,7,-2,1,4,7
Cc1ccc2nc(CSc3nc(C)cc(C)c3C#N)[nH]c2c1,2,69*,7,58*,-7,-20,-11
COc1cc(/C=C2/SC(=S)N(CC(=O)O)C2=O)ccc1OC(=O)c1ccco1,-28,-13,-24,25,-60,.,.
COc1cc(CC(=O)NCC(C)(C)N2CCOCC2)cc(OC)c1OC,2,-4,0,16,-19,.,.
C=CCN(C(=O)c1csnn1)C(C(=O)NC1CCCCC1)c1ccccc1 (stereo not drawn),-1,2,-5,8,-3,.,.
O=C(Cc1c(O)c2ccccc2[nH]c1=O)NC1CCCCCCC1,0,22*,-7,7,3,0,7
Cc1ccc(C)c(C(=O)COc2ncnc3ccccc23)c1,1,48*,0,-5,3,1,6
CC(C)=CCc1cc(-c2oc3cc(O)cc(O)c3c(=O)c2O)ccc1O,-2,22*,12,20,6,3,1
O=C(c1ccc(OC2CCN(CCc3ccccc3)CC2)cc1)N1CCCC1,0,-2,-5,9,18,.,.
Cc1cc(C)cc(C(=O)Nc2c3c(nn2C(C)(C)C)CS(=O)(=O)C3)c1,0,22*,2,-3,0,0,5
COc1ccccc1NC(=O)C(=O)c1cn(CC(=O)N2CCOCC2)c2ccccc12,-8,22*,2,-3,-9,3,3
Cc1ccc(S(=O)(=O)CC(=O)Nc2cccc(C)n2)cc1,1,23*,5,-6,-3,2,5
Cc1ccc2cc(C#N)c(NCCNC(=O)C3CC3)nc2c1C,0,23*,21,-3,5,-23,-13
N#Cc1c(-c2ccccc2Cl)c2c([nH]c1=O)-c1ccccc1OC2,-3,26*,4,-3,-5,-21,-14
O=C(CCN1CCN(c2ccccc2)CC1)c1ccc(Cl)cc1,5,-9,-3,5,23,.,.
Cc1cc(C)c(C#N)c(SCC(=O)Nc2nnc(-c3ccccc3)s2)n1,2,27*,22,16,1,2,1
NC(=O)COC(=O)C1c2ccccc2Oc2ccccc21,-7,9,-2,1,1,.,.
O=C(N/N=C/c1ccc(O)cc1O)c1ccc(CN2C(=O)c3cccc4cccc2c34)cc1,-38,23*,24,26,-51,12,21
CCc1ccc(N2CCN(C(=O)N3CCOCC3)CC2)cc1,-1,24*,11,12,1,3,5
Cc1cc(OC(=O)c2ccc(Cl)cc2Cl)c([N+](=O)[O-])c(=O)[nH]1,-3,89*,1,-1,-4,-8,0
SMILES,LYPLA1 counter,proCasp3 act,procasp7 counter,PREPL inhibitor,LYPLA2 inh,procasp7 triplic,proCasp3 confirm
O=C(c1ccc2c(c1)OCO2)N1CCN(c2ccccc2)CC1,0,6,9,15,8,.,.
CCc1nc(CNC(=O)C2CCC(=O)N(CCc3ccc(OC)cc3)C2)cs1 (stereo not drawn),1,3,14,1,2,.,.
O=C(N/N=C/c1cccnc1)c1ccc(CN2c3cccc4cccc(c34)S2(=O)=O)cc1,-33,1,8,-23,-32,.,.
COc1ccc(S(=O)(=O)N2CCOCC2)c2ccccc12,-1,1,10,0,-8,.,.
CC(=O)Nc1c2c3c(cccc3n(C)c1=O)C(=O)c1ccccc1-2,4,2,-3,12,3,.,.
Cc1nc(SCC(=O)Nc2nc3ccccc3s2)c(C#N)c(C)c1C,1,29*,-3,8,-10,-14,-7
c1ccc(-c2nc3ccccc3[nH]2)cc1,2,7,9,5,7,.,.
CCOC(=O)C1(CCOC)CCN(C(=O)c2sccc2C)CC1,-1,6,-2,-2,2,.,.
CCN(C(=O)c1ccco1)c1nnc(-c2cccnc2)s1,0,2,-4,-4,0,.,.
O=c1c(O)c(-c2cccs2)oc2ccccc12,-1,27*,15,10,2,1,5
N#Cc1cc(S(=O)(=O)c2ccc(Cl)cc2)c(N)[nH]c1=O,-3,23*,21,-3,-6,-20,-15
CCc1cc2c(CN(C)Cc3ccccc3F)cc(=O)oc2cc1O,-3,46*,21,20,-3,-22,-16
CCN1CCN(c2cc(C)c3cc(NC(=O)CCC(=O)N4CCN(c5ccccc5OC)CC4)ccc3n2)CC1,-2,10,8,6,1,.,.
COc1ccccc1-c1nnc(C2CCN(S(=O)(=O)c3cccc([N+](=O)[O-])c3)CC2)o1,2,11,7,11,20,.,.
C=C(C)CSc1nnc2n(N)c(=O)c3ccccc3n12,-1,22*,5,0,1,0,4
Cc1ccc(NC(=O)COC(=O)c2cccc3c2C(=O)c2ccccc2C3=O)c(C)c1,-2,6,3,26,-1,.,.
Nc1c(C(=O)NCc2ccccc2)c2nc3ccccc3nc2n1-c1ccc2c(c1)OCO2,2,8,6,17,4,.,.
